Molecular target: T1, Epidermal growth factor receptor (Homo sapiens, UniProt P00533)
Assay: Displacement of [125I]4-(3-iodoanilino)-6,7-dimethoxyquinazoline from EGFR tyrosine kinase in human A431 cell membranes
Design: species or system A-431
Conditions: not given

T1 sequence (P00533 whole entry): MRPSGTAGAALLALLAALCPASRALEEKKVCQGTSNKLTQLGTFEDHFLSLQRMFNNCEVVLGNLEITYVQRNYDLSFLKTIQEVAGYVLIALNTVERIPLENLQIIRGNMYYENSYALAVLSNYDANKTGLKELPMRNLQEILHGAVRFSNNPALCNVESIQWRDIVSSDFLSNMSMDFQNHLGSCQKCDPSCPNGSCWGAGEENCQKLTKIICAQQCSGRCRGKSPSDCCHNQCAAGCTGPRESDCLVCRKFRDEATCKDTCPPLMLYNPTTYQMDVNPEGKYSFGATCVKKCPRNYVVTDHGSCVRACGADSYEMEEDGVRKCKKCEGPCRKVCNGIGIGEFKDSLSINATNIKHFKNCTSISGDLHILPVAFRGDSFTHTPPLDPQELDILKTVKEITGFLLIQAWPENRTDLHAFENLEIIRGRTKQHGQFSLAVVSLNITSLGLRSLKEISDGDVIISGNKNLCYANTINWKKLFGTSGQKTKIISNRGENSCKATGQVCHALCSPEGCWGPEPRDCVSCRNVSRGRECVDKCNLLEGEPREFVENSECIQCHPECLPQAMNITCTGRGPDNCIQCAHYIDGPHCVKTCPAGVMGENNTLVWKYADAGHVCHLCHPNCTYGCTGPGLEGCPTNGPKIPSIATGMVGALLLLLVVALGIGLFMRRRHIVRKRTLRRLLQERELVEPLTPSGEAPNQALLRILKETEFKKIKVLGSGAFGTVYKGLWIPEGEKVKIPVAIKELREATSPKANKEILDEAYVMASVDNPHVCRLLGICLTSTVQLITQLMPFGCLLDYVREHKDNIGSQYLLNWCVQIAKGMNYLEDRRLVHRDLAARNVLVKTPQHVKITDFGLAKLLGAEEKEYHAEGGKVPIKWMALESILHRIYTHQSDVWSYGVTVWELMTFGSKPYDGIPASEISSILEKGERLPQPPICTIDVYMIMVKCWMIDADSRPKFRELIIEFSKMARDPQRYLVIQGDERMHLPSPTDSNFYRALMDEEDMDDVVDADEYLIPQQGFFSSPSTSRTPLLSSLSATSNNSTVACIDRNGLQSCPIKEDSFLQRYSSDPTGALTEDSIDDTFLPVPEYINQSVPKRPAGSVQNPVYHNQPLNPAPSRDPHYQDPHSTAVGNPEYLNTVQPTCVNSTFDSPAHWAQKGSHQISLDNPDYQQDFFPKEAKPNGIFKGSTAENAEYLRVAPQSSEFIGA

Compound | IC50 [nM]
COc1cc2ncnc(Nc3ccc(F)cc3)c2cc1OC | 51
CCOc1cc2ncnc(Nc3cc(F)cc(C(F)(F)F)c3)c2cc1OCC | 8.95
COc1cc2ncnc(Nc3cc(F)cc(C(F)(F)F)c3)c2cc1OC | 20
CCOc1cc2ncnc(Nc3cccc(Br)c3)c2cc1OCC | 0.41
COc1cc2ncnc(Nc3cccc(I)c3)c2cc1OC | 1.05
COc1cc2ncnc(Nc3ccccc3F)c2cc1OC | 32.2

Results, then the compound that gave them:

IC50 [nM] | Compound
17 | CCOc1cc2ncnc(NCc3ccc(F)cc3)c2cc1OCC
9.31 | CCOc1cc2ncnc(Nc3ccccc3F)c2cc1OCC
16 | CCOc1cc2ncnc(Nc3ccc(F)cc3)c2cc1OCC
8.17 | CCOc1cc2ncnc(Nc3cccc(F)c3)c2cc1OCC
0.64 | CCOc1cc2ncnc(Nc3cccc(I)c3)c2cc1OCC
0.38 | CCOc1cc2ncnc(Nc3cccc(Cl)c3)c2cc1OCC

Tested on: not listed separately
Assay: Lipophilicity, log P of the compound
Assay type: physicochemical
Conditions: octanol/water
Method in brief: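 Log Po/w estimated by reversed-phase HPLC on a C8 column. Mobile phases were methanol with 0.25% 1-octanol and octanol-saturated water with 0.02 M MOPS and 0.15% n-decylamine, pH 7.4, at 1 mL/min. Uracil served as void marker. log k′w was obtained by linear extrapolation of retention over 60–85% methanol.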

Compound | logP
COc1cc2ncnc(Nc3ccc(F)cc3)c2cc1OC | 2.87
CCOc1cc2ncnc(Nc3cc(F)cc(C(F)(F)F)c3)c2cc1OCC | 5.49
COc1cc2ncnc(Nc3cc(F)cc(C(F)(F)F)c3)c2cc1OC | 4.66
COc1cc2ncnc(Nc3cccc(Br)c3)c2cc1OC | 3.49
CCOc1cc2ncnc(Nc3cccc(Br)c3)c2cc1OCC | 4.4
COc1cc2ncnc(Nc3cccc(I)c3)c2cc1OC | 3.65
COc1cc2ncnc(Nc3ccccc3F)c2cc1OC | 2.2
COc1cc2ncnc(Nc3cccc(Cl)c3)c2cc1OC | 3.51
COc1cc2ncnc(Nc3cccc(F)c3)c2cc1OC | 2.96

Now from value to compound:

logP | Compound
3.78 | CCOc1cc2ncnc(NCc3ccc(F)cc3)c2cc1OCC
3.02 | COc1cc2ncnc(NCc3ccc(F)cc3)c2cc1OC
3.02 | CCOc1cc2ncnc(Nc3ccccc3F)c2cc1OCC
3.73 | CCOc1cc2ncnc(Nc3ccc(F)cc3)c2cc1OCC
3.71 | CCOc1cc2ncnc(Nc3cccc(F)c3)c2cc1OCC
4.62 | CCOc1cc2ncnc(Nc3cccc(I)c3)c2cc1OCC
4.31 | CCOc1cc2ncnc(Nc3cccc(Cl)c3)c2cc1OCC

Molecular target: Receptor tyrosine-protein kinase erbB-2 (Homo sapiens, UniProt P04626)
Assay: Inhibition of human ErbB2 tyrosine kinase phosphorylation expressed in mouse BaF3 cells
Assay type: functional, cell-based
Conditions: not given

Receptor tyrosine-protein kinase erbB-2, sequence (P04626 whole entry): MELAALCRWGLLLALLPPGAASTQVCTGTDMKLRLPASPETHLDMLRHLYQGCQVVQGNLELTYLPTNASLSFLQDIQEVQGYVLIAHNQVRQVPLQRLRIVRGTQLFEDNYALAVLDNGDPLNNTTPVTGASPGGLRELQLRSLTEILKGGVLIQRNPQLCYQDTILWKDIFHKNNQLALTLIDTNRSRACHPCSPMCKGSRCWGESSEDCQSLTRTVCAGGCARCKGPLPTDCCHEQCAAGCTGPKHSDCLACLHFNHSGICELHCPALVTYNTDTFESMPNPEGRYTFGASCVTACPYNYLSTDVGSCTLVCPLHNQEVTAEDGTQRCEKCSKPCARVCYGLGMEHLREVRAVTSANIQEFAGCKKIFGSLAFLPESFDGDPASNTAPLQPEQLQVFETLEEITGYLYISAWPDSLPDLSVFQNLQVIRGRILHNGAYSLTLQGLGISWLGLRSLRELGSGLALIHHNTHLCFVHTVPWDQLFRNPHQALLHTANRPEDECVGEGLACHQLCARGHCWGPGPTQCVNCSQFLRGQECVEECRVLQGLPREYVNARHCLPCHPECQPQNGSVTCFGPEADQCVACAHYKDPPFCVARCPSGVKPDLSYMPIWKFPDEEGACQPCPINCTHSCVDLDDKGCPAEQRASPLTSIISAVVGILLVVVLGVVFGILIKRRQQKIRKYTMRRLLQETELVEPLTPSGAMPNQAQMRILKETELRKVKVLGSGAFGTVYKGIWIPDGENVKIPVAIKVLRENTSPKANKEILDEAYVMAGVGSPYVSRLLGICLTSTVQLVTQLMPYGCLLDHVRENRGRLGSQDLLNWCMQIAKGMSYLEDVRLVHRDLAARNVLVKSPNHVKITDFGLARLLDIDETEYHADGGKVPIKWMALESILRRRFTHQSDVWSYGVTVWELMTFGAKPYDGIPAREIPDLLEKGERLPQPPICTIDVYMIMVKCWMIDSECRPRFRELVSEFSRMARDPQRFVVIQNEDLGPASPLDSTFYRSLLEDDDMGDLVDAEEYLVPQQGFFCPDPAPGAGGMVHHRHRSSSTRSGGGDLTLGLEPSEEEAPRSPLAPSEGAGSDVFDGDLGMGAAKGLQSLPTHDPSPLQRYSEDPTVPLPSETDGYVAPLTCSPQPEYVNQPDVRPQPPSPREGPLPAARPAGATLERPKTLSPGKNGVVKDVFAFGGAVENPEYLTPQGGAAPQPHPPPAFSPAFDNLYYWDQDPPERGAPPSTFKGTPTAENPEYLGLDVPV

IC50 [nM] | Compound
231 | CCOc1cc2ncnc(NCc3ccc(F)cc3)c2cc1OCC
215 | CCOc1cc2ncnc(Nc3cccc(Br)c3)c2cc1OCC
69 | CCOc1cc2ncnc(Nc3cccc(I)c3)c2cc1OCC

Molecular target: Receptor tyrosine-protein kinase erbB-4 (Homo sapiens, UniProt Q15303)
Assay: Inhibition of human ErbB4 tyrosine kinase phosphorylation expressed in human CEM/4 cells
Assay type: functional, cell-based
Conditions: not given
Method in brief: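 CEM cells expressing ErbB4, grown in RPMI with 10% heat-inactivated FBS and G418, then serum-starved 24 h at 37 °C. About 10^7 cells/mL given inhibitor at three to five concentrations for 2 h at 37 °C, chilled 20 min, then stimulated with NRG1β 100 ng/mL final for 7 min on ice. Lysate glycoproteins captured on ConA. Phosphotyrosine read by 4G10 immunoblot. IC50 read against DMSO standard curve.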

Receptor tyrosine-protein kinase erbB-4, sequence (Q15303 whole entry): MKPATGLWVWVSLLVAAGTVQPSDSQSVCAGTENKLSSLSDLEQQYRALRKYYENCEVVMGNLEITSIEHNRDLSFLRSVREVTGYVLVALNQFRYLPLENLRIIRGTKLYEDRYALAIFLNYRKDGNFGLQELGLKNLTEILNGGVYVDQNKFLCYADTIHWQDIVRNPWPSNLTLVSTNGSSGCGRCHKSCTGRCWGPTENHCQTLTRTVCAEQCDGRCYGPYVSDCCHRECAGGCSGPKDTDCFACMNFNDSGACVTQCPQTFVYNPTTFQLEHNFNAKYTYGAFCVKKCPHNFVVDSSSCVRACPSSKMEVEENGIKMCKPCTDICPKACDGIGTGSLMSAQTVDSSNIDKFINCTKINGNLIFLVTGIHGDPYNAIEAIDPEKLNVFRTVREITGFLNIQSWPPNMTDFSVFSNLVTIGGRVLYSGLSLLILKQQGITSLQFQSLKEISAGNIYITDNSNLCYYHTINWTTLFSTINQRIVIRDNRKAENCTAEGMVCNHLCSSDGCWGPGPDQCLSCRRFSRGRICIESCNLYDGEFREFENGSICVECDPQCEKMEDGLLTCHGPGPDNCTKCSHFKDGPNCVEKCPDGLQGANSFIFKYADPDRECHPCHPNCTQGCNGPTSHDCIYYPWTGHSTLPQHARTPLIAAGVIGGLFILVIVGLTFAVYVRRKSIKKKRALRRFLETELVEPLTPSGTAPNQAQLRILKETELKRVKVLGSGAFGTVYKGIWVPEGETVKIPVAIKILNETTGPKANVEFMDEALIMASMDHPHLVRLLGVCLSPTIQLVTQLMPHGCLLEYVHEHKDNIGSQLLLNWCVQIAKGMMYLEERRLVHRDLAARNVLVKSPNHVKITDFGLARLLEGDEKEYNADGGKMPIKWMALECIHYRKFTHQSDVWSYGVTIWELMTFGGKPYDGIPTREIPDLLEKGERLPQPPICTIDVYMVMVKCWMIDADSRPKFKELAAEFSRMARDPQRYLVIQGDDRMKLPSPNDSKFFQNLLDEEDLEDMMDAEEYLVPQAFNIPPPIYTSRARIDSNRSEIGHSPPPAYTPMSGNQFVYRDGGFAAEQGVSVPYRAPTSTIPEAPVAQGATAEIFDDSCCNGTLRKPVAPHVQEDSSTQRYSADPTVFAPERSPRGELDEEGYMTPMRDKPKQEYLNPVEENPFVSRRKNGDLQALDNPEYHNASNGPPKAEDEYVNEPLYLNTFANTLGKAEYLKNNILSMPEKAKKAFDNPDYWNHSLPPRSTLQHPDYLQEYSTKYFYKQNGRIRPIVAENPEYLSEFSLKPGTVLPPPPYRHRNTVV

Compound | IC50 [nM]
COc1cc2ncnc(Nc3cccc(Br)c3)c2cc1OC | 49
CCOc1cc2ncnc(Nc3cccc(Br)c3)c2cc1OCC | 50

Results, then the compound that gave them:

IC50 [nM] | Compound
> 100 | CCOc1cc2ncnc(NCc3ccc(F)cc3)c2cc1OCC
59 | CCOc1cc2ncnc(Nc3cccc(I)c3)c2cc1OCC

Molecular target: T1, Epidermal growth factor receptor
Assay: Inhibition of human EGFR tyrosine kinase phosphorylation expressed in mouse BaF3 cells
Assay type: functional, cell-based
Conditions: not given

Compound | IC50 [nM]
COc1cc2ncnc(Nc3ccc(F)cc3)c2cc1OC | 19.1
CCOc1cc2ncnc(Nc3cc(F)cc(C(F)(F)F)c3)c2cc1OCC | > 50
COc1cc2ncnc(Nc3cc(F)cc(C(F)(F)F)c3)c2cc1OC | 19.1
CCOc1cc2ncnc(Nc3cccc(Br)c3)c2cc1OCC | 3.2
COc1cc2ncnc(Nc3cccc(I)c3)c2cc1OC | 6.4
COc1cc2ncnc(Nc3ccccc3F)c2cc1OC | 12.8

More lines, now with the values ahead:

IC50 [nM] | Compound
6.6 | CCOc1cc2ncnc(NCc3ccc(F)cc3)c2cc1OCC
15.8 | CCOc1cc2ncnc(Nc3ccccc3F)c2cc1OCC
23.1 | CCOc1cc2ncnc(Nc3ccc(F)cc3)c2cc1OCC
6.5 | CCOc1cc2ncnc(Nc3cccc(F)c3)c2cc1OCC
4.6 | CCOc1cc2ncnc(Nc3cccc(I)c3)c2cc1OCC
1.2 | CCOc1cc2ncnc(Nc3cccc(Cl)c3)c2cc1OCC
